Activity calls are given as the source filed them. No cut-off for these calls is given here.
Columns and labels:
HeLa C3 [1] = assay: Induction of apoptosis in human HeLaC3 cells assessed as reduction of yellow fluorescent protein/cyan fluorescent protein emission ratio below 3 at 20 uM after 72 hrs using fluorescent plate reader; format: functional, cell-based
In short: (§1)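 HeLa-C3 cells express a caspase-3-cleavable CFP/YFP biosensor and are grown in MEM with 10% FBS and penicillin/streptomycin at 37 °C, 5% CO2. Seed 7500 cells per well and incubate 12-16 h. Take a 0 h read (ex 440 nm; em 486 nm CFP, 535 nm YFP), then replace the medium with compound-containing medium; include cell-free background wells. Read repeatedly up to 72 h. A YFP/CFP ratio below 3 scores as apoptotic. Triplicate wells, three experiments; 0.1% DMSO negative control.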

HeLa C3 [2] = assay: Induction of apoptosis in human HeLaC3 cells assessed as reduction of yellow fluorescent protein/cyan fluorescent protein emission ratio below 3 at 20 uM after 48 hrs using fluorescent plate reader; format: functional, cell-based; in short: as §1
HeLa C3 [3] = assay: Induction of apoptosis in human HeLaC3 cells assessed as reduction of yellow fluorescent protein/cyan fluorescent protein emission ratio below 3 at 20 uM after 24 hrs using fluorescent plate reader; format: functional, cell-based; in short: as §1
HeLa C3 [4] = assay: Induction of apoptosis in human HeLaC3 cells assessed as reduction of yellow fluorescent protein/cyan fluorescent protein emission ratio below 3 at 500 nM after 72 hrs using fluorescent plate reader
HeLa C3 [5] = assay: Induction of apoptosis in human HeLaC3 cells assessed as reduction of yellow fluorescent protein/cyan fluorescent protein emission ratio below 3 at 500 nM after 24 hrs using fluorescent plate reader
HeLa C3 [6] = assay: Induction of apoptosis in human HeLaC3 cells assessed as shrinkage and detached morphology at 500 nM after 48 hrs
HeLa C3 [7] = assay: Induction of apoptosis in human HeLaC3 cells assessed as shrinkage and detached morphology at 500 nM after 72 hrs
HeLa C3 [8] = assay: Induction of apoptosis in human HeLaC3 cells assessed as reduction of yellow fluorescent protein/cyan fluorescent protein emission ratio below 3 at 500 nM after 48 hrs using fluorescent plate reader
HeLa C3 [9] = assay: Induction of apoptosis in human HeLaC3 cells assessed as shrinkage and detached morphology at 500 nM after 24 hrs
HeLa C3 [10] = assay: Induction of apoptosis in human HeLaC3 cells assessed as shrinkage and detached morphology at 20 uM after 24 hrs; format: functional, cell-based
HeLa C3 [11] = assay: Induction of apoptosis in human HeLaC3 cells assessed as shrinkage and detached morphology at 20 uM after 48 hrs; format: functional, cell-based
HeLa C3 [12] = assay: Induction of apoptosis in human HeLaC3 cells assessed as shrinkage and detached morphology at 20 uM after 72 hrs; format: functional, cell-based

Structure (SMILES) | Activity (HeLa C3 [1]) | Activity (HeLa C3 [2]) | Activity (HeLa C3 [3]) | further results
CC(C)=CCC/C(C)=C/C[C@H]1C[C@@]2(CC=C(C)C)C(=O)c3c(oc4cc(O)c(O)cc4c3=O)[C@](CC=C(C)C)(C2=O)C1(C)C | Active | Active | inactive | 
COc1cc(O)c2c(=O)c3ccc(O)c(O)c3oc2c1CCC(C)(C)O | Active | inactive | inactive | 
CC(C)=CCC/C(C)=C/C[C@@H]1C[C@]2(CC=C(C)C)C(=O)[C@@](CC=C(C)C)(C(=O)C(C(=O)c3ccc(O)c(O)c3)=C2O)C1(C)C | Active | Active | inactive | 
CC(=O)O[C@H]1C(=O)[C@@]2(C)[C@H]([C@H](OC(=O)c3ccccc3)[C@]3(O)C[C@H](OC(=O)[C@H](O)[C@@H](NC(=O)c4ccccc4)c4ccccc4)C(C)=C1C3(C)C)[C@]1(OC(C)=O)CO[C@@H]1C[C@@H]2O |  |  |  | Activity (HeLa C3 [4]): Active; Activity (HeLa C3 [5]): inactive; Activity (HeLa C3 [6]): Active; Activity (HeLa C3 [7]): Active; Activity (HeLa C3 [8]): Active; Activity (HeLa C3 [9]): Active
CC1(C)C=Cc2cc3c(=O)c4c(O)cc(O)cc4oc3c(O)c2O1 | Active | inactive | inactive | 
COc1cc(O)c2c(=O)c3c(CC=C(C)C)cc(O)c(O)c3oc2c1C/C=C(\C)CCC=C(C)C | Active | Active | inactive | 
CC(C)=CCC/C(C)=C/C[C@H]1C[C@]2(C/C=C(\C)CCC=C(C)C)C(=O)[C@@](CC=C(C)C)(C(=O)C(C(=O)c3ccc(O)c(O)c3)=C2O)C1(C)C | Active | inactive | inactive | 
CC(C)=CCC/C(C)=C/C[C@@H]1C[C@]2(CC=C(C)C)C(=O)[C@@](CC=C(C)C)(C(=O)C(C(=O)c3ccc(O)c(O)c3)=C2O)[C@@]1(C)CCC=C(C)C | Active | Active | Active | Activity (HeLa C3 [10]): Active; Activity (HeLa C3 [11]): Active; Activity (HeLa C3 [12]): Active
CC(C)=CCC/C(C)=C/C[C@@H]1C[C@@]2(CC=C(C)C)C(=O)c3c(oc4cc(O)c(O)cc4c3=O)[C@](CC=C(C)C)(C2=O)C1(C)C | Active | Active | inactive | 

Reference: ChEMBL document CHEMBL1151810, “Bioassay-guided isolation of xanthones and polycyclic prenylated acylphloroglucinols from Garcinia oblongifolia” (J Nat Prod, 2009)
